Activity calls are given as the source filed them. No cut-off for these calls is given here.
Experiments:
Mus musculus [1] = assay: Reduction in lymphocyte level in BALB/c mouse assessed as blood lymphocyte level at 30 mg/kg, po after 24 hrs by hematology analysis (reference value: 5.13 to 8.02 10^3/mm3); assay type: functional
[2] = Plasma clearance in mouse at 0.5 mg/kg, iv; assay type: ADME, organism-based
Mus musculus [3] = assay: Reduction in CD4 gene expression in SCID mouse with CD45RBhiCD4+ T-cell transfer-induced colitis model of inflammatory bowel disease at 1 mg/kg, po dosed daily for 5 weeks by RT-PCR method; assay type: functional; design: scale not given: the % may be the effect or the level left; settings: in the assay text read “dosed on alternate days” for “dosed daily”
Mus musculus [4] = assay: Reduction in lymphocyte level in BALB/c mouse assessed as blood lymphocyte level at 0.5 mg/kg, po after 24 hrs by hematology analysis (reference value: 5.13 to 8.02 10^3/mm3); assay type: functional
Mus musculus [5] = assay: Reduction in colon tissue damage in SCID mouse with CD45RBhiCD4+ T-cell transfer-induced colitis model of inflammatory bowel disease at 1 or 5 mg/kg, po dosed every other day for 5 weeks by H and E staining method; assay type: functional, organism-based
How it was run: (§1)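 CD45RBhiCD4+ T-cell transfer colitis in mice; oral alternate-day dosing for 5 weeks, compared with vehicle. Read-outs: body weight, colon length, histological colon inflammation and tissue damage, and colon gene expression by RT-PCR (IFN-γ, IL-2, CD4, B220, CD11b, Fcgr4, Ifit1, OASL2).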

Blood [6] = assay: Drug metabolism in BALB/c mouse blood assessed as formation of phosphate ester metabolite at 10 mg/kg administered through oral gavage after 24 hrs by LC/MS/MS analysis; assay type: ADME, organism-based; settings: in vivo
How it was run: (§2)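 Mouse PK study: alcohol prodrug given orally at 10 mg/kg, and formation of the phosphate metabolite in blood measured.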

Mus musculus [7] = assay: Reduction in IL2 gene expression in SCID mouse with CD45RBhiCD4+ T-cell transfer-induced colitis model of inflammatory bowel disease at 1 mg/kg, po dosed daily for 5 weeks by RT-PCR method; assay type: functional; design: scale not given: the % may be the effect or the level left; settings: in the assay text read “dosed on alternate days” for “dosed daily”
Mus musculus [8] = assay: Reduction in colon inflammation in SCID mouse with CD45RBhiCD4+ T-cell transfer-induced colitis model of inflammatory bowel disease at 1 or 5 mg/kg, po dosed every other day for 5 weeks by H and E staining method; assay type: functional, organism-based; how it was run: as §1
[9] = Drug metabolism in BALB/c mouse whole blood assessed as whole blood phosphate area ratio at 10 uM after 4 hrs by LC/MS/MS analysis; assay type: ADME, tissue-based
How it was run: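 Mouse whole blood incubated with the amino-alcohol prodrug; phosphorylated product measured by LC/MS/MS after 4 h to give the relative extent of phosphate ester formation.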

Mus musculus [10] = assay: Reduction in body weight loss in SCID mouse with CD45RBhiCD4+ T-cell transfer-induced colitis model of inflammatory bowel disease at 1 or 5 mg/kg, po dosed every other day for 5 weeks; assay type: functional, organism-based; how it was run: as §1
Mus musculus [11] = assay: Reduction in OASL2 gene expression in SCID mouse with CD45RBhiCD4+ T-cell transfer-induced colitis model of inflammatory bowel disease at 1 mg/kg, po dosed daily for 5 weeks by RT-PCR method; assay type: functional; design: scale not given: the % may be the effect or the level left
How it was run: (§3)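 CD45RBhiCD4+ T-cell transfer colitis in mice; oral dosing at 1 mg/kg/day for 5 weeks, compared with vehicle. Read-outs: body weight, colon length, and colon gene expression by RT-PCR (IFN-γ, IL-2, CD4, B220, CD11b, Fcgr4, Ifit1, OASL2).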

Mus musculus [12] = assay: Reduction in CD11b gene expression in SCID mouse with CD45RBhiCD4+ T-cell transfer-induced colitis model of inflammatory bowel disease at 1 mg/kg, po dosed daily for 5 weeks by RT-PCR method; assay type: functional; design: scale not given: the % may be the effect or the level left; settings: in the assay text read “dosed on alternate days” for “dosed daily”
Mus musculus [13] = assay: Pulmonary toxicity in BALB/c mouse assessed as BAL protein levels at 10 mg/kg, po after 24 by hematology analysis (reference value: 8.2 to 8.3 mg/dL); assay type: organism-based; settings: in vivo
Mus musculus [14] = assay: Reduction in Fcgr4 gene expression in SCID mouse with CD45RBhiCD4+ T-cell transfer-induced colitis model of inflammatory bowel disease at 1 mg/kg, po dosed daily for 5 weeks by RT-PCR method; assay type: functional; design: scale not given: the % may be the effect or the level left; how it was run: as §3
Mus musculus [15] = assay: Reduction of blood lymphocyte level in BALB/c mouse at 1 mg/kg administered through oral gavage after 24 hrs by hematology analysis; assay type: functional; design: scale not given: the % may be the effect or the level left
How it was run: (§4)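 Mice given a single oral 1 mg/kg dose; circulating lymphocytes counted 24 h later as the pharmacodynamic marker.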

Blood [16] = assay: Drug metabolism in BALB/c mouse blood assessed as formation of phosphate ester metabolite at 10 mg/kg administered through oral gavage after 4 hrs by LC/MS/MS analysis; assay type: ADME, organism-based; settings: in vivo; how it was run: as §2
Mus musculus [17] = assay: Induction of colon length shortening in SCID mouse with CD45RBhiCD4+ T-cell transfer-induced colitis model of inflammatory bowel disease at 1 or 5 mg/kg, po dosed every other day for 5 weeks; assay type: functional, organism-based; how it was run: as §1
Mus musculus [18] = assay: Reduction in IFNgamma gene expression in SCID mouse with CD45RBhiCD4+ T-cell transfer-induced colitis model of inflammatory bowel disease at 1 mg/kg, po dosed daily for 5 weeks by RT-PCR method; assay type: functional; design: scale not given: the % may be the effect or the level left; settings: in the assay text read “dosed on alternate days” for “dosed daily”
[19] = Oral bioavailability in mouse at 1 mg/kg; assay type: ADME, organism-based; settings: in vivo
Mus musculus [20] = assay: Reduction in Ifit1 gene expression in SCID mouse with CD45RBhiCD4+ T-cell transfer-induced colitis model of inflammatory bowel disease at 1 mg/kg, po dosed daily for 5 weeks by RT-PCR method; assay type: functional; design: scale not given: the % may be the effect or the level left; how it was run: as §3
Mus musculus [21] = assay: Pulmonary toxicity in BALB/c mouse assessed as BAL protein levels at 30 mg/kg, po after 24 by hematology analysis (reference value: 8.2 to 8.3 mg/dL); assay type: organism-based; settings: in vivo
Mus musculus [22] = assay: Reduction in lymphocyte level in BALB/c mouse assessed as blood lymphocyte level at 10 mg/kg, po after 24 hrs by hematology analysis (reference value: 5.13 to 8.02 10^3/mm3); assay type: functional
Blood [23] = assay: Drug metabolism in BALB/c mouse blood assessed as formation of phosphate metabolite at 1 mg/kg administered through oral gavage after 24 hrs by LC/MS/MS analysis; assay type: ADME, organism-based; settings: in vivo
How it was run: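 Single oral 1 mg/kg dose in mice; phosphate level in blood determined at 24 h postdose.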

[24] = Volume of distribution at steady state in mouse at 0.5 mg/kg, iv; assay type: ADME, organism-based; settings: in vivo, read-out: Vdss
Mus musculus [25] = assay: Pulmonary toxicity in BALB/c mouse assessed as BAL protein levels at 0.5 mg/kg, po after 24 by hematology analysis (reference value: 8.2 to 8.3 mg/dL); assay type: organism-based; settings: in vivo
Mus musculus [26] = assay: Reduction in B220 gene expression in SCID mouse with CD45RBhiCD4+ T-cell transfer-induced colitis model of inflammatory bowel disease at 1 mg/kg, po dosed daily for 5 weeks by RT-PCR method; assay type: functional; design: scale not given: the % may be the effect or the level left; settings: in the assay text read “dosed on alternate days” for “dosed daily”
Mus musculus [27] = assay: Reduction in blood lymphocyte level in BALB/c mouse at 1 mg/kg, po after 24 hrs by hematology analysis; assay type: functional, organism-based; how it was run: as §4

`CCCCCC[C@@H]1CCc2cc([C@H]3CC[C@](N)(CO)C3)ccc2C1` [BMS-986104] showed an Activity (Mus musculus [1]) of 0.52 ×10³ /mm3, a clearance [2] of 20 mL/min/kg and an Activity (Mus musculus [3]) of 51%. For the same compound, the Activity (Mus musculus [4]) was 1.65 ×10³ /mm3, the Activity (Mus musculus [5]) was “Dose-dependent effect” and the Drug metabolism (Blood [6]) was 202 nM. For the same compound, the Activity (Mus musculus [7]) was 63%, the Activity (Mus musculus [8]) was “Dose-dependent effect” and the Ratio [9] was 0.6. The inhibition (Mus musculus [10]) was “Dose-dependent effect”, the Activity (Mus musculus [11]) was 41% and the Activity (Mus musculus [12]) was 41%. For the same compound, the Activity (Mus musculus [13]) was 8.25 mg/dL, the Activity (Mus musculus [14]) was 50% and the Activity (Mus musculus [15]) was 88%. The Drug metabolism (Blood [16]) was 41 nM, the Activity (Mus musculus [17]) was “Dose-dependent effect” and the Activity (Mus musculus [18]) was 45%. It also gave a bioavailability [19] of 65%, an Activity (Mus musculus [20]) of 42% and an Activity (Mus musculus [21]) of 10 mg/dL. It also gave an Activity (Mus musculus [22]) of 0.51 ×10³ /mm3, a Drug metabolism (Blood [23]) of 27 nM and a Vd [24] of 60 L/kg. The Activity (Mus musculus [25]) was 7.67 mg/dL, the Activity (Mus musculus [26]) was 47% and the Activity (Mus musculus [27]) was “Active”.

Reference: ChEMBL document CHEMBL3804777, “Identification and Preclinical Pharmacology of BMS-986104: A Differentiated S1P1 Receptor Modulator in Clinical Trials” (ACS Med Chem Lett, 2016)
